According to publication PMC4831585 (Journal of the American Chemical Society, 2015):
Numbering of substitutions follows the chain as printed. In names and notes the source's numbering stands. Ends that are not written are not given here.

Columns and labels:
wt-MoaA [1] = biological target: T1, wt-MoaA (Staphylococcus aureus, UniProt P69848); test: Abortive SAM cleavage; type: biochemical; settings: 5′-dA vs cPMP amounts, triplicate, SD
G340A-MoaA [2] = biological target: T2, G340A-MoaA (Staphylococcus aureus, UniProt P69848, G340A); test: Abortive SAM cleavage; type: biochemical; settings: G340A-MoaA with 11-mer wt peptide, 5′-dA vs cPMP amounts; triplicate, SD
wt-MoaA [3] = biological target: T1, wt-MoaA; settings: [3′-D]GTP vs GTP as substrate; wt-MoaA reaction; cited from earlier work
MoaA GG-motif mutants = test: MoaA/MoaC coupled assay / peptide rescue, MoaA GG-motif mutants; type: biochemical, Staphylococcus aureus; settings: for increase of Km over wt-MoaA: GG-motif mutants with 500 μM 11-mer peptide vs wt-MoaA
G340A-MoaA [4] = biological target: T2, G340A-MoaA; test: MoaA/MoaC coupled assay; type: biochemical; settings: for activity restoration lower than the 11-mer peptide: G340A-MoaA, peptide 200 μM (Figure 4A)
R330A/K331A/K332A-MoaA = R330A/K331A/K332A-MoaA (Staphylococcus aureus, UniProt P69848, K331A/K332A/R330A); test: MoaA/MoaC coupled assay / peptide rescue, R330A/K331A/K332A-MoaA; type: biochemical; settings: for activity restoration by peptide: peptide 200 μM (Figure 4A)
wt-MoaA [5] = biological target: T1, wt-MoaA; test: Anaerobic ITC, wt-MoaA; type: binding
How it was run: (§1)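 His6-tagged S. aureus MoaA (wild type or GG-motif point mutants) was expressed in E. coli, purified and reconstituted anaerobically. […] Run as 29 injections at 24 °C, 307 rpm, with degassed buffer-only control titration.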

MoaA G339A = MoaA G339A (Staphylococcus aureus, UniProt P69848, G339A); test: Anaerobic ITC, G339A-MoaA; type: binding
How it was run: as §1

MoaA G340A = biological target: T3, MoaA G340A (Staphylococcus aureus, UniProt P69848, G340A); test: Anaerobic ITC, G340A-MoaA; type: binding
T3 sequence (P69848 1-340 G340A): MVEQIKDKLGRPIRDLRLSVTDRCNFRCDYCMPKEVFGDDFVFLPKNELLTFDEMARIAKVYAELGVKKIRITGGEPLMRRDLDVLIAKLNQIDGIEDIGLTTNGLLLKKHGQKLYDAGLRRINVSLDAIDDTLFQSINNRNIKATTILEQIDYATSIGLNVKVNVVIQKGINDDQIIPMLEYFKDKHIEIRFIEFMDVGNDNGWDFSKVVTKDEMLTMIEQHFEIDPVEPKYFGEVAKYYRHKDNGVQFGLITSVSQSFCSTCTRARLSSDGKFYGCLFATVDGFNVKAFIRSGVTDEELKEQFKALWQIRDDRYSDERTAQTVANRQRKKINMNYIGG
How it was run: as §1

D198A-MoaA = D198A-MoaA (Staphylococcus aureus, UniProt P69848, D198A); type: biochemical; settings: without peptide; coupled assay
[6] = with 500 μM 11-mer wt peptide, coupled assay with MoaC, pH 7.6, 25 °C

[2H][C@@]1(O)[C@@H](COP(=O)(O)OP(=O)(O)OP(=O)(O)O)O[C@@H](n2cnc3c(=O)[nH]c(N)nc32)[C@@H]1O [[3′-D]GTP]
uncoupling (abortive SAM cleavage relative to cPMP formation) (wt-MoaA [1]): 5.5 ± 3.0% | uncoupling (abortive SAM cleavage relative to cPMP formation) (G340A-MoaA [2]): 25 ± 6.7% | KIE (wt-MoaA [3]): 1.28 ± 0.05

RKKINMNYIGA
restoration of MoaA activity by GG-motif mutated peptide (MoaA GG-motif mutants; even at 1.0 mM peptide concentration, coupled assay (Figure 3A)): did not restore the MoaA activity

INMNYIGG [8-mer]
activity restoration lower than the 11-mer peptide (G340A-MoaA [4]; coupled assay): 10 fold | activity restoration by peptide (R330A/K331A/K332A-MoaA): No significant activity restoration

RKKINMNYIGG [11-mer wt peptide]
Kd (G340A-MoaA [4]; KD (peptide titration, figure legend), Figure 3C, nonlinear fit to the Hill equation, coupled assay): 151 µM | Kd (R330A/K331A/K332A-MoaA; Kd (peptide titration, figure legend), Figure 4B, nonlinear fit to Hill equation): 172 µM

Nc1nc2c(ncn2[C@@H]2O[C@H](COP(=O)(O)OP(=O)(O)OP(=O)(O)O)[C@@H](O)[C@H]2O)c(=O)[nH]1 [GTP, Guanosine 5′-triphosphate]
Km (G340A-MoaA [4]; [6]): 7.7 ± 3.8 µM | kcat (G340A-MoaA [4]; [6]): 0.000783 ± 5e-05 s⁻¹ | Kd (wt-MoaA [5]): 5 ± 3 µM | Kd (MoaA G339A): 0.46 ± 0.01 µM | Kd (MoaA G340A): 5.2 ± 2.3 µM | increase of Km over wt-MoaA (MoaA GG-motif mutants): 2–17 fold | uncoupling (abortive SAM cleavage relative to cPMP formation) (wt-MoaA [1]): 4.1 ± 2.7% | uncoupling (abortive SAM cleavage relative to cPMP formation) (G340A-MoaA [2]): 8.2 ± 4.8%

C[S+](CC[C@H](N)C(=O)[O-])C[C@H]1O[C@@H](n2cnc3c(N)ncnc32)[C@H](O)[C@@H]1O (stereo partly drawn) [SAM, S-adenosyl-L-methionine]
Km (G340A-MoaA [4]; [6]): 37 ± 14 µM | Kd (wt-MoaA [5]): 1.7 ± 0.6 µM | Kd (MoaA G339A): > 90 µM | Kd (MoaA G340A): > 90 µM | increase of Km over wt-MoaA (MoaA GG-motif mutants): 7–18 fold

NYIGG [5-mer]
activity restoration lower than the 11-mer peptide (G340A-MoaA [4]; coupled assay): 100 fold | activity restoration by peptide (R330A/K331A/K332A-MoaA): No significant activity restoration

B1: D198A-MoaA: S. aureus MoaA variant with D198A mutation in Loop 14 (protein)
chain: T3 sequence (P69848 1-340 G340A) with D198A
activity of mutant relative to wt-MoaA (D198A-MoaA): 8 % the activity of wt-MoaA

B2: R330A/K331A/K332A-MoaA (protein)
chain: T3 sequence (P69848 1-340 G340A) with R330A, K331A, K332A
activity of mutant relative to wt-MoaA (R330A/K331A/K332A-MoaA; without peptide): 8 % the activity of wt-MoaA
